In paper PMC4014002 (The FEBS journal, 2014):
Positions count from the first letter of the chain named. Several values for one entry are separate records, joined by “and”; a condition that tells them apart may be missing. Equal values may be shown once. Where a name gives a salt, the structure may show the parent alone. Read-outs that look alike come from different tables or passages of the source. Blank lines part the entries; values can stand above or below the compound they belong to.

Tests used:
[1] = target: T1, human wild-type L-FABP T94T (Homo sapiens, UniProt P07148); assay: Circular dichroism, ligand-induced secondary structure change; details: T94T 0.5 μM, 5 μM ligand, CD
T1 sequence (P07148 1-127): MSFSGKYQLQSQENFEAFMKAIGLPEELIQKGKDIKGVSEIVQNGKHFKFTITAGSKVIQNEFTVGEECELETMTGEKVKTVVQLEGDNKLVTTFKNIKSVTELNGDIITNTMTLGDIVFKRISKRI
How it was run: (§1)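 Recombinant delipidated L-FABP (0.5 μM, by amino acid analysis) in 10 mM potassium phosphate pH 7.4. Ligand added to 5 μM from a 500 μM ethanol stock, giving 1% ethanol final. Stirred 10 min at 25 °C, then scanned 185–250 nm. Ten scans were averaged, buffer/ligand/ethanol background subtracted and smoothed. Secondary structure was analysed by CONTIN against the SDP48 reference set, and % change was taken relative to protein alone.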

[2] = target: T2, rat L-FABP (Rattus norvegicus, UniProt P02692); assay: as above; details: rat L-FABP 0.5 μM, 5 μM ligand, CD
T2 sequence (P02692 1-127): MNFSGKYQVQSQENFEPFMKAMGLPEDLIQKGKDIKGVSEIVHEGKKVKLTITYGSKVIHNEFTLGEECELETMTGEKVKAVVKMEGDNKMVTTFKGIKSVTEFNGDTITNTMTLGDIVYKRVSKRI
How it was run: as §1

[3] = target: T3, human L-FABP T94A variant (Homo sapiens, UniProt P07148, T94A); assay: as above; details: T94A 0.5 μM, 5 μM ligand, CD
T3 sequence (P07148 1-127 T94A): T1 sequence (P07148 1-127) with T94A
How it was run: as §1

[4] = target: T3, human L-FABP T94A variant; assay: ANS binding to L-FABP
[5] = target: T2, rat L-FABP; assay: ANS binding to L-FABP
[6] = target: human L-FABP; details: human L-FABP bound one ANS; cited from earlier work
[7] = target: T1, human wild-type L-FABP T94T; assay: ANS binding to L-FABP
[8] = target: T3, human L-FABP T94A variant; assay: ANS displacement assay; format: binding
[9] = target: T1, human wild-type L-FABP T94T; assay: ANS displacement assay; format: binding
[10] = target: T2, rat L-FABP; assay: ANS displacement assay; format: binding
How it was run: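 Recombinant rat L-FABP (500nM, quantified by amino acid analysis) incubated 10 min with ANS (35μM) at pH 7.4, then titrated with small ligand aliquots. ANS emission scanned 410–600nm (380nm excitation). % ANS fluorescence remaining plotted vs ligand concentration gives EC50.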

[11] = system: L-FABP T94A variant human subjects; details: cited from earlier work
[12] = target: T94T and T94A; details: cited from earlier work
[13] = read-out: ANS Displacement – Ki, T94A 500nM, ANS 35μM, ND: no displacement
[14] = read-out: ANS Displacement – Ki, T94T 500nM, ANS 35μM, ND: no displacement
[15] = read-out: ANS Displacement – Ki, rat L-FABP 500nM, ANS 35μM, ND: no displacement

Structure (SMILES): O=S(=O)(O)c1cccc2cccc(Nc3ccccc3)c12 [ANS, 1-anilinonaphthalene-8-sulfonic acid]
- Kd [4]: 2400 ± 100 nM
- Fluorescence emission Maximum ([4]; ANS bound to T94A): 480 nm
- A.U./nM when fully bound (ANS fluorescence intensity/nM) ([4]; reverse titration, ANS 100nM, T94A): 1.0 A.U./nM and 0.98 ± 0.04 A.U./nM
- Kd [5]: 2500 ± 200 nM
- Fluorescence emission Maximum ([5]; ANS bound to rat L-FABP): 477 nm
- Bmax ([5]; forward titration, 500nM rat L-FABP): 1.4 and 1.42 ± 0.01
- A.U./nM when fully bound (ANS fluorescence intensity/nM) ([5]; reverse titration, ANS 100nM, rat L-FABP): 0.8 A.U./nM and 0.78 ± 0.02 A.U./nM
- Kd [6]: 2000 nM
- Kd [7]: 2300 ± 100 nM
- Fluorescence emission Maximum ([7]; ANS bound to T94T): 480 nm
- A.U./nM when fully bound (ANS fluorescence intensity/nM) ([7]; reverse titration, ANS 100nM, T94T): 1.0 A.U./nM and 1.03 ± 0.01 A.U./nM

Structure (SMILES): CC/C=C\C/C=C\C/C=C\C/C=C\C/C=C\C/C=C\CCC(=O)O [Docosahexaenoic acid, cis-4,7,10,13,16,19-docosahexaenoic acid]
- Ki [8]: 65 ± 9 nM
- Ki [9]: 72 ± 5 nM
- Ki [10]: 81 ± 15 nM

Structure (SMILES): CCCCCCCC/C=C\CCCCCCCC(=O)SCCNC(=O)CCNC(=O)[C@H](O)C(C)(C)COP(=O)(O)OP(=O)(O)OC[C@H]1O[C@@H](n2cnc3c(N)ncnc32)[C@H](O)[C@@H]1OP(=O)(O)O [Oleoyl CoA, Oleoyl Coenzyme A]
- Ki [8, 13]: 1030 ± 20 nM
- Ki [9, 14]: 1110 ± 40 nM
- Ki [10, 15]: 2410 ± 120 nM

Structure (SMILES): CCCCCCCC/C=C\CCCCCCCC(=O)O[C@@H](CO)COC(=O)CCCCCCCCCCCCCCC [PODG, 1-palmitoyl-2-oleoyl-sn-glycerol]
- change in secondary structure (L-FABP/ligand – L-FABP only) [1]: no or only small changes
- change in secondary structure (L-FABP/ligand – L-FABP only) [2]: no or only small changes
- change in secondary structure (L-FABP/ligand – L-FABP only) [3]: no or only small changes

Structure (SMILES): CCCCCCCC/C=C\CCCCCCCC(=O)O[C@H](COC(=O)CCCCCCCCCCCCCCC)COP(=O)(O)O [POPA, 1-palmitoyl-2-Oleoyl-sn-Glycero-3-Phosphate monosodium salt]
- Ki [8, 13]: 2800 ± 200 nM
- Ki [9, 14]: 2800 ± 300 nM
- Ki [10, 15]: 9100 ± 800 nM

Structure (SMILES): CCCCCCCCCCCCCCCC(=O)O [Palmitic acid, palmitic acid]
- Ki [8]: 43 ± 1 nM
- Ki [9]: 38 ± 1 nM
- Ki [10]: 48 ± 1 nM

Structure (SMILES): CCCCCCCCCCCCCCCCCC(=O)O [Stearic acid]
- Ki [8]: 28 ± 1 nM
- Ki [9]: 29 ± 2 nM
- Ki [10]: 37 ± 4 nM

Structure (SMILES): CC(C)OC(=O)C(C)(C)Oc1ccc(C(=O)c2ccc(Cl)cc2)cc1 [fenofibrate]
- lowering of elevated plasma triglyceride to basal levels [11]: less effective in lowering elevated plasma triglyceride to basal levels

Structure (SMILES): CC(C)(Oc1ccc(C(=O)c2ccc(Cl)cc2)cc1)C(=O)O [fenofibric acid]
- Ki, T94T compared with T94A [12]: same (or similar) Ki

Structure (SMILES): CC(C)CCC[C@@H](C)CCC[C@@H](C)CCCC(C)CC(=O)O (stereo partly drawn) [phytanic acid]
- Ki, T94T compared with T94A [12]: same (or similar) Ki

Results, then the compound that gave them:

- change in secondary structure (L-FABP/ligand – L-FABP only) [1]: no or only small changes
- change in secondary structure (L-FABP/ligand – L-FABP only) [2]: no or only small changes
- change in secondary structure (L-FABP/ligand – L-FABP only) [3]: no or only small changes
Structure (SMILES): CCCCCCCC/C=C\CCCCCCCC(=O)OC(CO)CO [2-OMG, 2-oleoyl glycerol]

- Ki [8]: 108 ± 6 nM
- Ki [9]: 113 ± 6 nM
- Ki [10]: 110 ± 6 nM
- change in secondary structure (L-FABP/ligand – L-FABP only) [3]: < 8%
Structure (SMILES): CCCCC/C=C\C/C=C\C/C=C\C/C=C\CCCC(=O)O [Arachidonic acid, arachidonic acid]

- Ki [8]: 190 ± 10 nM
- Ki [9]: 200 ± 30 nM
- Ki [10]: 240 ± 30 nM
Structure (SMILES): CCC=CCC=CCC=CCC=CC/C=C\CCCC(=O)O [Eicosapentaenoic acid, cis-5,8,11,14,17-eicosapentaenoic acid]

- Ki [8, 13]: 36 ± 4 nM
- Ki [9, 14]: 52 ± 7 nM
Structure (SMILES): CCCCCCCC/C=C\CCCCCCCC(=O)OC[C@@H](O)COP(=O)(O)O [LPA, Oleoyl-L-α-lysophosphatidic acid sodium salt]

- Ki [8]: 132 ± 3 nM
- Ki [9]: 113 ± 5 nM
- Ki [10]: 81 ± 5 nM
Structure (SMILES): CCCCC/C=C\C/C=C\CCCCCCCC(=O)O [Linoleic acid, linoleic acid]

- Ki [10]: 43 ± 2 nM
Structure (SMILES): CCCCCCCC/C=C\CCCCCCCC(=O)O [Oleic acid, oleic acid]
